Data: ChEMBL document CHEMBL4513216, “Probing the Open Global Health Chemical Diversity Library for Multistage-Active Starting Points for Next-Generation Antimalarials” (ACS Infect Dis, 2020)

Experiment: Toxicity liver stage against HepG2, at 10uM
Format: cell-based
Set-up: test concentration 10 uM, cell line HepG2-A16-CD81EGFP
Settings: human, HepG2-A16-CD81EGFP cells; read-out: INHIBITION
Summary of the method: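 Uninfected HepG2-A16-CD81EGFP cells, 3 × 10^3 per well, 1536-well, plated on prespotted compound at 10 μM final, parasite-free screening media added to match infected plates; puromycin 10 μM positive, DMSO 0.5% negative; run in parallel with 48 h PbLuc assay at 37 °C, 5% CO2; viability by CellTiter-Glo luminescence, normalized to controls.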

SMILES	cytotoxicity at 10 µM
CCC(CO)NC(=O)Nc1cc(F)ccc1SCC(F)F (stereo not given)	12.6%
CN(C)S(=O)(=O)c1ccc(=O)n(CC2CCCO2)c1 (stereo not given)	-3.54%
Cc1nc(Nc2ncccn2)cc(C2CCCN2CC(C)C)n1 (stereo not given)	7.02%
CC(C)OCCCN(CC(=O)N1CCNCC1)C(=O)c1ccc(F)cc1	8.85%
COCc1nn(Cc2ccc(Cl)s2)c(=O)o1	1.97%
Cc1nc(C)n(CC2CCCN(Cc3ncc(C(C)(C)C)o3)C2)n1 (stereo not given)	-5.95%
COc1ccccc1-n1cc(CN2CCN(C)[C@@H]3CS(=O)(=O)C[C@@H]32)cn1	14.5%
c1cncc(COCc2nnc3n2CCN(Cc2ccsc2)C3)c1	-21.6%
COc1cc(CNc2cc(-c3ccoc3C)nn2CCO)ccc1F	-14.6%
O=C(c1ncccn1)N1CCC2(CC1)COC(COc1ccccn1)C2 (stereo not given)	-1.96%
Cc1cnc(-c2nc(NC3CC3)ncc2-c2cc(C)no2)cn1	-21.3%
CCN(CC)CCSc1nnc(N2CCN(c3ccc(F)cc3)CC2)s1	-5.12%
C[C@H](NC(=O)c1cccc(CCC(C)(C)O)c1)C(N)=O	-0.511%
Nc1ncccc1CN1CCCn2nc(CCC(=O)NC3CC3)cc2C1	1.45%
NC(=O)C1CCN(C(=O)Cc2ccc(Cl)c(Cl)c2)CC1	5.82%
O=C([C@H]1COC[C@H]2CN(CC3CC3)C[C@H]21)N1CCOCC1	11.8%
O=C(c1cccnc1SC/C=C/c1ccccc1)N1CC[C@H](O)C1	-9.66%
NC(=O)COc1ccc(CN2CCC3(CC2)[C@H](O)C[C@@H]3O)cc1Cl	3.76%
CC(C)Cc1cc(-c2cc(-c3ccc[nH]3)nc(N)c2C#N)n[nH]1	14.3%
CCNc1ncc(CN2C[C@@H](C(=O)O)[C@H](C3CC3)C2)cn1	-46.1%
Cn1cc(N2CCC3(CCN(S(=O)(=O)C4CC4)C3)C2=O)cn1 (stereo not given)	-2.45%
Cc1nc(C)c(C(=O)N2Cc3cc(F)ccc3CC2C)o1 (stereo not given)	6.07%

SMILES	cytotoxicity at 10 µM
CN(C)Cc1nc2c(o1)CN(C(=O)c1ccncc1F)C2	-114%
Cc1cc(C(=O)N2CCN(C)CC2)nn1CC(=O)NCc1cccs1	-5.83%
Cc1cc(CN2CCC(C3CCN(CCc4ccccc4)C3)CC2)[nH]n1 (stereo not given)	7.19%
CC1CN(C(=O)C2(c3cccc(F)c3)CCOCC2)CCO1 (stereo not given)	4.89%
CN(C)C(=O)[C@@H]1CC[C@@H]2[C@@H](CCN2Cc2ccccn2)O1	-3.55%
Fc1ccc(-c2nc(CN3CCCCC3Cn3cncn3)co2)cc1 (stereo not given)	-8.18%
c1ccc(CCN2CCN(C3CCOC4(CCOCC4)C3)CC2)cc1 (stereo not given)	-3.79%
Cc1ncc(CC(=O)N2CCCC(COc3ccc(F)cc3)C2)c(=O)[nH]1 (stereo not given)	-142%
Cc1cc(CN(C)C2CCCN(Cc3noc(C4CC4)n3)C2)on1 (stereo not given)	-1.68%
c1cnc(N2CCC3(CCN(Cc4cccnc4)CC3)CC2)nc1	-88.4%
COCCN(CCC#N)S(=O)(=O)c1cc(F)ccc1F	-9.91%
CN1C(=O)CC(c2ccccc2)C12CCN(c1ncc(F)cn1)CC2 (stereo not given)	-108%
CN1[C@@H]2CC[C@H]1CN(C(=O)c1nnc3n1CCCCC3)CC2	-5.43%
CC1CCN(c2nc3c(cnn3-c3ccccc3)c(=O)[nH]2)CC1	-9.5%
Cc1nccnc1CCC1COCCN1C(=O)CCc1c(C)noc1C (stereo not given)	5.7%
O=C(c1cccc(F)c1)N1CC[C@H]2[C@H]1CCN2CC1CCOCC1	-75.4%
COCCN1CC[C@@H](O)[C@@H]1Cc1ccccc1	3.67%
CCn1cc(CN(C)c2nc(C)c3ccc(S(C)(=O)=O)cc3n2)cn1	48.8%
COc1cccc(OCC2CCCN(C(=O)c3cnc(C)nc3O)C2)c1 (stereo not given)	-15.8%
Cc1cncc(C(=O)N2CCO[C@H]3[C@H](Oc4ccccn4)CC[C@@H]32)c1	-115%
COCCOc1ccccc1CNCc1c(C)nn(C)c1N(C)C	-5.65%
CCCS(=O)(=O)N1CCC2(CC1)CN(C(=O)N(C)C)c1ccccc12	-108%

SMILES	cytotoxicity at 10 µM
CCc1c(C)sc2ncnc(N3C[C@H](O)[C@@H](N4CCCC4)C3)c12	-4.36%
NC(=O)c1ccc(CNC(=O)NCc2cc[nH]n2)cc1	12.3%
O=C(CC1CC1)N1CCC2(CC1)CN(c1ncccn1)CCO2	1.49%
CCCc1nccn1CCn1cnc2ccsc2c1=O	0.0394%
c1cnc(-c2cnc(N3CCSCC3)nc2C2CCCO2)cn1 (stereo not given)	4.4%
COCCCNC(=O)c1ccccc1S(C)(=O)=O	-2.83%
O=C(c1cscn1)N1C[C@H]2CCC[C@@]2(COCc2ccccn2)C1	-103%
CC(=O)NCC(=O)N1Cc2ccnn2CC(COCCN(C)C)C1 (stereo not given)	6.15%
Cc1nc(C)c(CNC(=O)N2CCc3ccccc3C2CO)s1 (stereo not given)	23.7%
CC(C)(C)CCCC(=O)Nc1ccnn1C1CCS(=O)(=O)C1 (stereo not given)	-9.92%
O=c1c2cnc(N3CCOCC3)nc2ccn1-c1ccccc1	-3.12%
O=C(c1ccncc1)N1C[C@@H]2OCCN(CCN3CCCC3)[C@@H]2C1	-77.1%
Cc1nc2c(c(NCc3ccc(-c4ccccn4)s3)n1)CCNCC2	-59.5%
Cc1nc(C2CCCN(C(=O)c3cc(Cl)c4c(c3)OCO4)C2)no1 (stereo not given)	-2.09%
COCC(C)NC(=O)c1nnn(-c2ccc(OC)cc2)n1 (stereo not given)	1.87%
Cc1nn2cccnc2c1C(=O)NCc1ccccc1OCC1CC1	-48.4%
CN(CCSc1ccccc1)C(=O)C(c1cccnc1)N1CCOCC1 (stereo not given)	4.94%
Cc1n[nH]c(C)c1CCc1nc(C2CC2)n[nH]1	-12%
Cc1cc(-c2cnc(NC3CC3)nc2-c2ccco2)on1	-23.2%
CCNc1cc(N2CCN(C(=O)c3ccc(OC)cc3)CC2)nc(C)n1	-3.45%
CC(=O)N1CCC(c2[nH]ncc2S(C)(=O)=O)CC1	0.752%
Cc1ncc(S(=O)(=O)N(CC(C)C)c2cccc(O)c2)s1	-41.2%

SMILES	cytotoxicity at 10 µM
Cc1cc(S(=O)(=O)Nc2cccc(I)c2)sc1C(=O)O	3.76%
Cc1nc(CNC(C)c2ccc(S(=O)(=O)N(C)C)cc2)no1 (stereo not given)	-4.32%
Nc1nc(N)c2c(n1)OC1(CCN(C(=O)CC3CCCCN3)CC1)C2 (stereo not given)	-0.24%
CNC(=O)COc1ccc(CNc2cncc(-n3cccn3)n2)cc1	-0.906%
O=C(C1CCCN(CCc2ccc3c(c2)CCO3)C1)N1CCCC1 (stereo not given)	-19.8%
CC(C)N(C)Cc1nnc2n1CCCN(c1cnccn1)C2	0.0861%
COCCc1ncc(CN2CCC3(CCCN(CC4CC4)C3)C2)cn1 (stereo not given)	-4.07%
Cc1csc(N2CCCN(C(=O)Cn3cncn3)CC2)n1	-3.27%
CC(C)NC(=O)C1CCN(c2snc3ccccc23)CC1	-8.18%
Cc1cc(Br)c(O)c(-c2nc(N3CCCCC3)sc2C)c1	-7.13%
Cc1[nH]c2ccc(CNc3cc(C(=O)NC(C)C)ccn3)cc2c1C	16.2%
Cc1cc(C)n(C2CCCN(C(=O)c3c(C)c(C)n[nH]c3=O)C2)n1 (stereo not given)	3.18%
CCc1nccn1C1CCCN(C(=O)c2cc(C3CC3)on2)C1 (stereo not given)	-6.96%
COCCCN1CCCN(C(C)C(=O)Nc2ccnn2C(C)C)CC1 (stereo not given)	-8.8%
COc1cccc(N2CCC(CNc3cc(C)nc4ncnn34)C2)c1 (stereo not given)	59.7%
O=C(c1c(O)cnc2ccccc12)N1CCCSCC1	-9.7%
Cc1nc(CN2C(=O)C[C@@H]3[C@@H]2CCN3C(=O)C2CCOCC2)cs1	-10.8%
Cc1ncsc1CCC(=O)N1CCn2cccc2C1c1cccnc1 (stereo not given)	-9.57%
Cc1nc(C)n(CC2CN(Cc3cccc4ccccc34)CCO2)n1 (stereo not given)	-2.64%
COc1cc(CNCCc2cnn(C)c2)cc(OC)c1OC	-9.51%
O=C(CCCc1nnc(-c2ccccc2)o1)N1CCC1	-3.41%
Fc1cccc(CN2CCC(c3n[nH]c4ncccc34)CC2)c1F	-2.86%

SMILES	cytotoxicity at 10 µM
CC(=O)Nc1nc(COc2nc(C)no2)cs1	-16.6%
Cc1n[nH]c(C)c1Sc1ccccc1NC(=O)CN1CCCC1	-8.7%
Cc1cccc(N2CCN(CCC(=O)NCc3nnc[nH]3)CC2)c1	-6.26%
CC(O)CN(C)c1cc(C(F)(F)F)nc(-c2cccnc2)n1 (stereo not given)	-6.68%
OCCN1CC2(CCN(CC3CC3)CC2)c2ccccc21	6.4%
CC(C)N1CCC(c2cnc(-c3cncnc3)cn2)CC1	2.55%
CC(C)C(NC(=O)c1ccc(N2CCOCC2)nc1)c1cccs1 (stereo not given)	-44%
Cn1cc(-c2ncnc3c2CCN(C(=O)N2CCOCC2)CC3)cn1	-11.3%
CC(C)N(C)Cc1cnc2n1CCN(C(=O)c1cccs1)C2	-74.2%
CCN(Cc1c(F)cccc1F)Cn1nc(C)c2c(C)onc2c1=O	-1.52%
CNc1nc(CNC(=O)Nc2ccc(OC(C)C)cc2C)cs1	26.4%
CSc1nccc(N2CCC3(CCCN(CC4CC4)C3)C2)n1 (stereo not given)	-10.1%
COCCC1CCCCN1Cc1nc(C2CC2)no1 (stereo not given)	8.53%
CN(Cc1nc(Cc2ccccc2F)no1)CC1Cc2ccccc2O1 (stereo not given)	-5.19%
O=C1CC(c2ccccc2)c2snc(C(=O)O)c2N1 (stereo not given)	-5.02%
CCc1nc(Cn2c(=O)n(CC)c3ccccc32)no1	-43.9%
CC(C)CN(C)Cc1nc2c(cnn2C)c(=O)[nH]1	-12.3%
CC(C)N1CCC(CC(=O)NC(C(=O)O)c2cccc(F)c2)CC1 (stereo not given)	-0.114%
Cc1nc(C)n(C2CCCN(C(=O)c3ccc4c(c3)COC4)C2)n1 (stereo not given)	-9.12%
Cc1ccc(O)c(C(=O)N2CCOCC2c2c(C)n[nH]c2C)c1 (stereo not given)	-10.8%
CS(=O)(=O)N1CCCC(Cc2cnc(Br)cn2)CC1 (stereo not given)	-2.46%
CS(=O)(=O)c1cccc(C(N)c2ccc(Cl)cc2)c1 (stereo not given)	-16.1%
